Reference: publication PMC3673019 (Biochemistry, 2012)
Entries after “also recorded” stand apart in the source; their conditions may differ. Read-outs that look alike come from different tables or passages of the source. One block for each compound: values may come before it.

What was measured:
eEF-2K [1] = molecular target: T1, eEF-2K (Homo sapiens, UniProt O00418); assay type: biochemical
HEK-293T cells = assay: Western blot of phospho-eEF2; assay type: cell-based; conditions: 4 µM NH125, 0–12 h
A549 lung cancer cells = assay: Western blot of phospho-eEF2; assay type: cell-based; conditions: 4 µM NH125, 0–12 h
[2] = system: eEF2 phosphorylation in the hippocampus; conditions: 5 mg/kg, 30 minutes, mice; cited from earlier work
[3] = system: human microvascular endothelial cells (HMVECs); conditions: 200 nM NH125, 2 hour pre-incubation; cited from earlier work
[4] = system: H1299, PC3, HeLa, H460 and C6 cell lines; conditions: NH125 for 6 hours; cited from earlier work
C6 glioma cells = conditions: 1 µM NH125, 12 hours; cited from earlier work
cancer cell lines = conditions: read-out: EC50, decrease of viability; a number of cancer cell lines; cited from earlier work
eEF-2K [5] = molecular target: T1, eEF-2K; assay: Dose-response inhibition of Pep-S phosphorylation by NH125; assay type: biochemical; conditions: in the presence of 0.1% triton X-100
eEF-2K [6] = molecular target: T1, eEF-2K; assay: Phosphorylation of wheat germ EF2 by eEF-2K in vitro; assay type: biochemical
TRPM7 = molecular target: T2, TRPM7 (Homo sapiens, UniProt Q96QT4); assay: Dose-response inhibition assay against TRPM7; assay type: biochemical; conditions: 25 nM TRPM7, 500 µM ATP (data not shown)
T2 sequence (Q96QT4 1551-1830): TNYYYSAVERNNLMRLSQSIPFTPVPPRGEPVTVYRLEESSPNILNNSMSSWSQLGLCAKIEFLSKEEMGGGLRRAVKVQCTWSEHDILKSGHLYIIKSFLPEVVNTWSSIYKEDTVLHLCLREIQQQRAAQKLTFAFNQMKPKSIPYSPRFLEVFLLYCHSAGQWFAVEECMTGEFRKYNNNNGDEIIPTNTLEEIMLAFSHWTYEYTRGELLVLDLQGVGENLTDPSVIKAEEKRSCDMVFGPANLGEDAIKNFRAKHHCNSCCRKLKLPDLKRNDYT

[7] = system: MDA-MB-231 breast cancer cells; assay: Western blot of phospho-eEF2; assay type: cell-based; conditions: 4 µM NH125, 0–12 h
ERK2 = ERK2 (Homo sapiens, UniProt P28482); assay: Dose-response inhibition assay against ERK2; assay type: biochemical
Procedure, shortened: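 Radiometric kinase assay: 2 nM ERK2, 500 µM [γ-32P]-ATP, 20 µM Ets1 substrate, test compound 0–500 µM. IC50 and Hill coefficient came from a dose-response equation fit.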

GST-eEF-2K = conditions: in vitro kinase assay; cited from earlier work
eEF-2K [8] = conditions: cited from earlier work
[9] = cited from earlier work
[10] = varied ATP 12.5–125 µM, fixed Pep-S 50 µM

T1 sequence (O00418 whole entry): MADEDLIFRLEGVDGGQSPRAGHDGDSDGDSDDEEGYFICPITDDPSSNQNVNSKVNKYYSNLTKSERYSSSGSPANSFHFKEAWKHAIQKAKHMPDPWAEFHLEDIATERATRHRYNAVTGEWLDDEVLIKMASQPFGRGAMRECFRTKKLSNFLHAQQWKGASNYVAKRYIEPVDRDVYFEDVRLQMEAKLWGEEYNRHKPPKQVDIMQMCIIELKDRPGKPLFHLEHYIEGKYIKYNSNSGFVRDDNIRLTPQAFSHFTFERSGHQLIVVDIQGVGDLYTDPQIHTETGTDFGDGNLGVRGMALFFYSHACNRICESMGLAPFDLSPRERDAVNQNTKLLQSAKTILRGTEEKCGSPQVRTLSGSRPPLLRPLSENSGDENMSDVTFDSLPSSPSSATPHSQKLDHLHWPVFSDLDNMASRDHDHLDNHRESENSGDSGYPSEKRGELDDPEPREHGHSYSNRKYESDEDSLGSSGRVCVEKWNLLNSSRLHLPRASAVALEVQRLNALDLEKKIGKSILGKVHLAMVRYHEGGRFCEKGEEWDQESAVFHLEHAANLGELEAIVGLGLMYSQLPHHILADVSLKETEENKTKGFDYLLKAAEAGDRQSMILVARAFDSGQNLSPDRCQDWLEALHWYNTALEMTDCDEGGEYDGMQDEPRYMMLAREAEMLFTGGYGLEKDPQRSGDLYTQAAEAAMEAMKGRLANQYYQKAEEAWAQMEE
Sequence of ERK2 (P28482 whole entry, species assumed): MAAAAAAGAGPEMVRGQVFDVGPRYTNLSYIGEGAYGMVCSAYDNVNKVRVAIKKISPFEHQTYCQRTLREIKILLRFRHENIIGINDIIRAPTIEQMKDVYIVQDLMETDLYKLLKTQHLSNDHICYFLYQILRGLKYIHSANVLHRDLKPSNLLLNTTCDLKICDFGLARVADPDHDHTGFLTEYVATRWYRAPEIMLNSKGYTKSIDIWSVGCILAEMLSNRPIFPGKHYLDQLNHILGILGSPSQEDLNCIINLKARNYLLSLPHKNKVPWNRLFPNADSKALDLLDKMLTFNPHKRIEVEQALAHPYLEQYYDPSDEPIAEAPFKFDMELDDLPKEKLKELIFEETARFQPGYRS

Compound: Nc1ncnc2c1ncn2[C@@H]1O[C@H](COP(=O)(O)OP(=O)(O)OP(=O)(O)O)[C@@H](O)[C@H]1O [ATP, adenosine triphosphate]
Kd (eEF-2K [1]): 16.2 ± 6.9 µM

Compound: CC(=O)c1c(O)c(C)c(O)c(Cc2c(O)c3c(c(C(=O)/C=C/c4ccccc4)c2O)OC(C)(C)C=C3)c1O [Rottlerin, rottlerin]
kinase selectivity (eEF-2K [8]): nonspecific inhibitor of multiple protein kinases

Compound: O=C1OC(c2cc(I)c(O)c(I)c2)(c2c(I)cc(O)cc2I)c2ccccc21 (stereo not shown) [tetraiodophenolphthalein]
diameter of aggregates [9]: approximately 150 nm

Further lines, with some results ahead:

Mechanism of inhibition (eEF-2K [1]; [10]): Competitive ^d
Mechanism of inhibition (eEF-2K [1]; varied Pep-S, fixed ATP 50 µM): Mixed ^g
Compound: Nc1ncnc2c1ncn2[C@@H]1O[C@H](COP(=O)(O)OP(=O)(O)O)[C@@H](O)[C@H]1O [ADP, adenosine diphosphate]

Hill coefficient (eEF-2K [5]): 1.0 ± 0.28
effect on phosphorylation of wheat germ eEF2 (eEF-2K [6]; NH125 12.5 – 50 µM (Figure S3)): inhibition is observed
Hill coefficient (TRPM7): 1.6
IC50 (ERK2): 70 µM
Hill coefficient (ERK2; 2 nM ERK2, 500 µM ATP (data not shown)): 3.6
Compound: CCCCCCCCCCCCCCCC[n+]1ccn(Cc2ccccc2)c1C.[I-] [NH125, 1-benzyl-3-cetyl-2-methylimidazolium iodide]
levels of eEF-2K and eEF-2 (HEK-293T cells): increase
phospho-eEF2 (Thr-56) level (HEK-293T cells; versus DMSO): No sign of decrease; also recorded: increased; also recorded: no inhibition was observed; also recorded: did not inhibit
levels of eEF-2K and eEF-2 (A549 lung cancer cells): increase
phospho-eEF2 (Thr-56) level (A549 lung cancer cells; versus DMSO): No sign of decrease; also recorded: increased; also recorded: no inhibition was observed; also recorded: did not inhibit
eEF2 phosphorylation in the hippocampus [2]: observable decrease
resveratrol-induced eEF2 phosphorylation [3]: inhibition
phosphorylation of eEF-2 [4]: induction; also recorded: induce phosphorylation
phosphorylation of eEF2 (C6 glioma cells): strongly inhibits
EC50 (cancer cell lines): 1 to 5 µM
effect on the rate of phosphorylation of wheat germ eEF2 (eEF-2K [6]; NH125 0–5 µM, 1 µM eEF2, 7.5 µM ATP, 10 nM eEF-2K): no detectable effect; also recorded: failed to inhibit
levels of eEF-2K and eEF-2 [7]: increase
phospho-eEF2 (Thr-56) level ([7]; versus DMSO): No sign of decrease; also recorded: increased; also recorded: no inhibition was observed; also recorded: did not inhibit
IC50 (GST-eEF-2K): 0.06 µM

Mechanism of inhibition (eEF-2K [1]; [10]): Mixed ^g
Mechanism of inhibition (eEF-2K [1]; varied Pep-S, fixed ATP 50 µM): Competitive ^d
Compound: Ac-RKKYKFNEDAERRRFL-NH2 [Pep-I]
